From ChEMBL document CHEMBL1144171, “Novel hypoglycemic dihydropyridones serendipitously discovered from O- versus C-alkylation in the synthesis of VMAT2 antagonists” (Bioorg Med Chem Lett, 2008)
The source made the active and inactive calls. The calls are words filed in the database; no cut-off is given here.

Tests used:
[1] = test system: Rattus norvegicus; experiment: Hypoglycemic activity in fasted Lewis rat at 2 mg/kg, iv administered 30 mins prior to glucose stimulation measured after 120 mins by glucose tolerance test; assay type: functional, organism-based; set-up: dose 2 mg/kg
In short: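 Lewis rats fasted 6 h received drug iv at −30 min (2mg/kg), then glucose 2g/kg ip at 0 min; blood glucose followed 120 min. AUC IPGTT by trapezoidal rule, SEM (n=5); drug versus vehicle compared by Student's t test.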

[2] = test system: Rattus norvegicus; experiment: Toxicity in Lewis rat assessed as tonic seizure at 2 mg/kg; assay type: organism-based; set-up: dose 2 mg/kg; settings: in vivo
[3] = target: Dipeptidyl peptidase 4 (Homo sapiens) (UniProt P27487); experiment: Inhibition of DPP4 upto 10 uM
Sequence of Dipeptidyl peptidase 4 (Homo sapiens) (P27487 whole entry, looked up): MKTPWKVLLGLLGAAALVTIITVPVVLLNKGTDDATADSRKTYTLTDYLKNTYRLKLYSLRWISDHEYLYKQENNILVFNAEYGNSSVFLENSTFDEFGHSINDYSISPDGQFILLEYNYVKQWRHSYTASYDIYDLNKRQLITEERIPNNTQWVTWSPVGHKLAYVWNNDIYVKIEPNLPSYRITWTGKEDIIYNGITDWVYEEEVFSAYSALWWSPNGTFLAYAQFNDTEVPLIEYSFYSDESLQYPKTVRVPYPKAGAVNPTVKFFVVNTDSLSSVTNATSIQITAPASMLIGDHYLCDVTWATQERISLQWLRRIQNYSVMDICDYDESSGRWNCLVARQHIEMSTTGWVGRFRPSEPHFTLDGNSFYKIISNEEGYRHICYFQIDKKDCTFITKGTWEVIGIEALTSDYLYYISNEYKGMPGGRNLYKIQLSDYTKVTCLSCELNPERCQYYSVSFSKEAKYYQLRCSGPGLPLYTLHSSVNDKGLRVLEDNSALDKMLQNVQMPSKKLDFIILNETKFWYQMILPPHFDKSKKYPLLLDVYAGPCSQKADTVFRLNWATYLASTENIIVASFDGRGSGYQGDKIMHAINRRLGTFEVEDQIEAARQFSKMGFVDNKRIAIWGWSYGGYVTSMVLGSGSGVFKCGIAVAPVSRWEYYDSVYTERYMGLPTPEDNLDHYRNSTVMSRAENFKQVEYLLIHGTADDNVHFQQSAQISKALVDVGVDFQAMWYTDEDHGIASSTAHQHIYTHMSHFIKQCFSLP

Structure (SMILES): COc1ccc(C2CC(O)C(CC(C)C)CN2)cc1OC (stereo not drawn)
- Activity [1]: Active

Structure (SMILES): COc1cc2c(cc1OC)C1CC(OCC(C)C)=CC(=O)N1CC2 (stereo not drawn)
- Activity [1]: Active

Structure (SMILES): COc1cc2c(cc1OC)C1CC(=O)C(CC(C)C)CN1CC2 (stereo not drawn) [TETRABENAZINE]
- Activity [2]: Toxic

Structure (SMILES): COc1ccc(-c2cc(OCC(C)C)cc(=O)[nH]2)cc1OC
- Activity [1]: inactive

Structure (SMILES): COc1cc2c(cc1OC)[C@@H]1C[C@H](O)[C@@H](CC(C)C)CN1CC2
- Activity [2]: Toxic
- Activity [1]: Active

Structure (SMILES): COc1ccc(C2CC(OCC(C)C)=CC(=O)O2)cc1OC (stereo not drawn)
- Activity [1]: inactive

Structure (SMILES): COC1=CC(=O)N2CCc3cc(OC)c(OC)cc3C2C1 (stereo not drawn)
- Activity [1]: Active

Structure (SMILES): COc1ccc(C2CC(=O)CC(=O)N2)cc1OC (stereo not drawn)
- Activity [1]: inactive

Structure (SMILES): COc1ccc(C2CC(OCC(C)C)=CC(=O)N2)cc1OC (stereo not drawn)
- Activity [2]: Non-toxic
- Activity [3]: inactive
- Activity [1]: Active

Structure (SMILES): COC1=CC(=O)OC(c2ccc(OC)c(OC)c2)C1 (stereo not drawn)
- Activity [1]: inactive
